The results in this text go back to ChEMBL document CHEMBL4261600 (Eur J Med Chem, 2018).

Series [1] has as its target Fibroblast growth factor receptor 2 (Homo sapiens) (UniProt P21802). Nature of the series: Binding affinity to wild-type human partial length FGFR2 (D457 to E769 residues) expressed in bacterial expression system assessed as remaining unbound target protein level at 1000 nM by Kinomescan method relative to control. An outline of the steps: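 KINOMEscan binding panel of 468 kinases/mutants. Inhibitor was tested at a single concentration of 1 μM. Binding is reported as percent of control, defined relative to a DMSO control.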

Series [2] has as its target Ribosomal protein S6 kinase alpha-5 (Homo sapiens) (UniProt O75582). Kind of series: Binding affinity to wild-type human partial length N-terminal RPS6KA5 kinase domain 1 expressed in bacterial expression system assessed as remaining unbound target protein level at 1000 nM by Kinomescan method relative to control.
The species named for series [3] is Homo sapiens. Kind of series: Selectivity ratio of IC50 for recombinant full length His-tagged human CDK2/CyclinA to IC50 for recombinant full length His-tagged human CDK9/CyclinT1.
Series [4] is described as follows: Cmax in beagle dog at 2 mg/kg, iv by LC-MS/MS analysis. In kind it is ADME, organism-based, Canis lupus familiaris. Details: dose 2 mg/kg, route intravenous. The settings on record: in vivo.
In a further series the test system is OCI-AML-3. Nature of the series: Antiproliferative activity against human OCI-AML3 cells after 72 hrs by Celltiter-Glo assay. The class given is functional. The settings on record: OCI-AML-3, 72 h. In outline:
(§1)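 Cells seeded at 3000/well in 96-well plates, exposed to serially diluted compound for 72 h at 37 °C, 5% CO2. Viability read by CellTiter-Glo luminescence and normalized to DMSO control. GI50 derived from curve fit, mean of three independent measurements. Culture media: DMEM/10% FBS for adherent lines; IMDM for MV4-11 and MEC-1/2; RPMI 1640 for suspension lines and CHL.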
A general note: ATP-based viability assays read luminescence as a measure of living cells.

Series [5] deals with Mitogen-activated protein kinase kinase kinase 7 (Homo sapiens) (UniProt O43318). Nature of the series: Binding affinity to wild-type human partial length TAK1 (M1 to Q303 residues) expressed in mammalian expression system assessed as remaining unbound target protein level at 1000 nM by Kinomescan method relative to control.
For series [6], the species on record is Homo sapiens. Nature of the series: Selectivity ratio of IC50 for recombinant GST-tagged inactive state of human CDK16 (108 to end residues)/cyclin Y (2 to end residues) to IC50 for recombinant full length His-tagged human CDK9/CyclinT1.
The next series deals with MOLM-13. Kind of series: Antiproliferative activity against human MOLM13 cells after 72 hrs by Celltiter-Glo assay. The class given is functional. The settings on record: MOLM-13, 72 h. An outline of the steps:
as §1

Series [7] deals with Mitogen-activated protein kinase 7 (Homo sapiens) (UniProt Q13164). Nature of the series: Binding affinity to wild-type human partial length ERK5 (M1 to A409 residues) expressed in bacterial expression system assessed as remaining unbound target protein level at 1000 nM by Kinomescan method relative to control.
Mitogen-activated protein kinase 7 (Homo sapiens), sequence (Q13164 2-816 limits assumed): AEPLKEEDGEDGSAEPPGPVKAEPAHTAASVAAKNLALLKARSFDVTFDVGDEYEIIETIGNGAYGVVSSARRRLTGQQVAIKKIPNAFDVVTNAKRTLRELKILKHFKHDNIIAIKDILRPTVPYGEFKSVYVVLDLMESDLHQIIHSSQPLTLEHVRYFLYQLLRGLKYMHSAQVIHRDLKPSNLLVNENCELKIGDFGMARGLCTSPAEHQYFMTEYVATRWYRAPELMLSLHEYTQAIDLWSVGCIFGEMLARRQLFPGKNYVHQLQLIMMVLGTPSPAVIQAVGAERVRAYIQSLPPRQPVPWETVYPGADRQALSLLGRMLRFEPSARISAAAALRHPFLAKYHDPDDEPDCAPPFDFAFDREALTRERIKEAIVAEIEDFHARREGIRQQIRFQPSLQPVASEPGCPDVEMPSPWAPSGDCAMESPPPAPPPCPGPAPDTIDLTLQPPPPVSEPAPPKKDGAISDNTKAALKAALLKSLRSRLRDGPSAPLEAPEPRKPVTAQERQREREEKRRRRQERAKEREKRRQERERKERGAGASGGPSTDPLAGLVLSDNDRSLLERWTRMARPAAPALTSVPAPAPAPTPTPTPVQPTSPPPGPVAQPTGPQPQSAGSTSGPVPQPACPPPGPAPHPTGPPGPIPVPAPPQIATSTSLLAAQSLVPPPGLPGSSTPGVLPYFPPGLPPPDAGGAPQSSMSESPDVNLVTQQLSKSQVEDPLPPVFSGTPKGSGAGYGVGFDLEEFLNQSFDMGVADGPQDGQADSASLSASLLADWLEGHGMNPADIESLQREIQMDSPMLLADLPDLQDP
The test system of series [8] is eIF-2-alpha kinase GCN2 (Homo sapiens), Q9P2K8 [S808G]. Kind of series: Binding affinity to wild-type human partial length GCN2 kinase domain 2 (R585 to T1018 residues) S808G mutant expressed in bacterial expression system assessed as remaining unbound target protein level at 1000 nM by Kinomescan method relative to control.
Series [9] has as its target Mast/stem cell growth factor receptor Kit (Homo sapiens) (UniProt P10721). Nature of the series: Binding affinity to wild-type human partial length KIT (I571 to D952 residues) expressed in bacterial expression system assessed as remaining unbound target protein level at 1000 nM by Kinomescan method relative to control.
For series [10], the target named is Serine/threonine-protein kinase OSR1 (Homo sapiens) (UniProt O95747). Nature of the series: Binding affinity to wild-type human full length OSR1 (M1 to S527 residues) expressed in mammalian expression system assessed as remaining unbound target protein level at 1000 nM by Kinomescan method relative to control. An outline of the steps:
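Single-point competition binding screen across a panel of 468 kinases and mutants, with the inhibitor at 1 μM. Binding is read out as percent of a DMSO control, and targets below 1 percent control were classed as strong binders.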

Series [11] concerns the target Tyrosine-protein kinase ZAP-70 (Homo sapiens) (UniProt P43403). Kind of series: Binding affinity to wild-type human partial length ZAP70 (D20 to G299 residues) expressed in mammalian expression system assessed as remaining unbound target protein level at 1000 nM by Kinomescan method relative to control.
The target in series [12] is Casein kinase II subunit alpha (Homo sapiens) (UniProt P68400). Kind of series: Binding affinity to wild-type human full length CSNK2A1 (M1 to Q391 residues) expressed in mammalian expression system assessed as remaining unbound target protein level at 1000 nM by Kinomescan method relative to control. In outline:
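KINOMEscan competitive binding profile at 1 μM inhibitor. Remaining target binding reported as percent of DMSO control.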

Series [13] deals with Serine/threonine-protein kinase PRP4 homolog (Homo sapiens) (UniProt Q13523). Kind of series: Binding affinity to wild-type human partial length PRP4 (D657 to I1007 residues) expressed in bacterial expression system assessed as remaining unbound target protein level at 1000 nM by Kinomescan method relative to control.
Serine/threonine-protein kinase PRP4 homolog (Homo sapiens), sequence (Q13523 whole entry, the tested form may be a part): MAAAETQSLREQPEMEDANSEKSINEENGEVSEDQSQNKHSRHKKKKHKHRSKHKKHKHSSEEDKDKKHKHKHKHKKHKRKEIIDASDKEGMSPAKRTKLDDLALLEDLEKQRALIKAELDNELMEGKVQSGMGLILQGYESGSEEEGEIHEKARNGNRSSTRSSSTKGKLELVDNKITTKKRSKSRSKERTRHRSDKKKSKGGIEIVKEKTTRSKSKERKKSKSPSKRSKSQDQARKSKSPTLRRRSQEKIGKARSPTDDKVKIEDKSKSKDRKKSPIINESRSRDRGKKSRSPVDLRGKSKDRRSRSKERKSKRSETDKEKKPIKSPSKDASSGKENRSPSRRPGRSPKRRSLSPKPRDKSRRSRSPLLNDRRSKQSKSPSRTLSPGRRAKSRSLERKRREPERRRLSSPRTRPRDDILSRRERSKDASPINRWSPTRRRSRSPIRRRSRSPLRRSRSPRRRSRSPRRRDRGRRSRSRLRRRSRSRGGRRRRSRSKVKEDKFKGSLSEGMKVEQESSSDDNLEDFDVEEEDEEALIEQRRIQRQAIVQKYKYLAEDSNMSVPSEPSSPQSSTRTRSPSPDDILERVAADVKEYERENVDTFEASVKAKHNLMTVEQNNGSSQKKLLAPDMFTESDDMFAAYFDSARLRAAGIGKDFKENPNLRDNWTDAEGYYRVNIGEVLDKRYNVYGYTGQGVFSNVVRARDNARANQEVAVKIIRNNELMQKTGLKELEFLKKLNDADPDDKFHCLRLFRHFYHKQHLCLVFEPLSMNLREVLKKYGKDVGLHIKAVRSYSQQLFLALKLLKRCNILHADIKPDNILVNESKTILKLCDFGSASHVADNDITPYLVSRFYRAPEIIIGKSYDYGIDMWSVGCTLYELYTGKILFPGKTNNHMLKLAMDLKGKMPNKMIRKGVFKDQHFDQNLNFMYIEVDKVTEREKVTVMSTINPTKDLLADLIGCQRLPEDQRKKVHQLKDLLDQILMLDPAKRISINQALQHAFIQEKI
The nature of series [14]: Half life in mouse at 10 mg/kg, po by LC-MS/MS analysis. The class given is ADME, organism-based. The settings on record: in vivo.
The species named for series [15] is Homo sapiens. Nature of the series: Selectivity ratio of IC50 for recombinant full length His-tagged human CDK7/cyclin H/MNAT1 to IC50 for recombinant full length His-tagged human CDK9/CyclinT1.
Series [16] concerns the target Dual specificity testis-specific protein kinase 1 (Homo sapiens) (UniProt Q15569). Nature of the series: Binding affinity to wild-type human full length TESK1 (R37 to S626 residues) expressed in bacterial expression system assessed as remaining unbound target protein level at 1000 nM by Kinomescan method relative to control. An outline of the steps:
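Profiled in a KINOMEscan binding panel with the inhibitor at a single concentration of 1 μM. Binding to each kinase was read out as percent of control, relative to a DMSO control. Strong binders were defined as those with a percent control value below 1.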

Series [17] concerns Phosphatidylinositol 4,5-bisphosphate 3-kinase catalytic subunit alpha isoform (Homo sapiens), P42336 [C420R]. Nature of the series: Binding affinity to human partial length PIK3CA C420R mutant (R108 to N1068 residues) expressed in mammalian expression system assessed as remaining unbound target protein level at 1000 nM by Kinomescan method relative to control. An outline of the steps:
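KINOMEscan competition-binding profiling across the panel of 468 kinases and mutants, with inhibitor tested at 1 μM. Binding is expressed as percent of control, with DMSO as the reference control.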

Series [18] deals with Protein kinase C iota type (Homo sapiens) (UniProt P41743). Kind of series: Binding affinity to wild-type human partial length PRKCI (H215 to V587 residues) expressed in mammalian expression system assessed as remaining unbound target protein level at 1000 nM by Kinomescan method relative to control.
The target in series [19] is Serine/threonine-protein kinase mTOR (Homo sapiens) (UniProt P42345). Kind of series: Binding affinity to wild-type human partial length MTOR (L1382 to W2549 residues) expressed in mammalian expression system assessed as remaining unbound target protein level at 1000 nM by Kinomescan method relative to control.
Series [20] is described as follows: Cmax in mouse at 10 mg/kg, po by LC-MS/MS analysis. The class given is ADME, organism-based. Details: dose 10 mg/kg, route oral. The settings on record: in vivo.
In series [21] the target is Serine/threonine-protein kinase 25 (Homo sapiens) (UniProt O00506). Nature of the series: Binding affinity to wild-type human partial length YSK1 (V14 to H295 residues) expressed in bacterial expression system assessed as remaining unbound target protein level at 1000 nM by Kinomescan method relative to control.
Serine/threonine-protein kinase 25 (Homo sapiens), sequence (O00506 whole entry, looked up, the tested form may be a part): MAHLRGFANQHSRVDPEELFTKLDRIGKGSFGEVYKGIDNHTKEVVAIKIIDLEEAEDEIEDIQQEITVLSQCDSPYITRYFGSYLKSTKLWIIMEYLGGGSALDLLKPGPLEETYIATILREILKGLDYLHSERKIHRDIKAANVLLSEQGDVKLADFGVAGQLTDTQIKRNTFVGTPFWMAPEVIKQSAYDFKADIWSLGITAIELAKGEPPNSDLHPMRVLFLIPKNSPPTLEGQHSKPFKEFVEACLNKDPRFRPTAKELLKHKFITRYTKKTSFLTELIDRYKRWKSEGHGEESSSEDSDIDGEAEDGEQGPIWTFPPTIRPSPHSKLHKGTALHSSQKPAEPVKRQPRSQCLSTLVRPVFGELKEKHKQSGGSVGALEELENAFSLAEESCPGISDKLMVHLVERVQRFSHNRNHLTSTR

Serine/threonine-protein kinase OSR1 (Homo sapiens), sequence (O95747 2-527 limits assumed): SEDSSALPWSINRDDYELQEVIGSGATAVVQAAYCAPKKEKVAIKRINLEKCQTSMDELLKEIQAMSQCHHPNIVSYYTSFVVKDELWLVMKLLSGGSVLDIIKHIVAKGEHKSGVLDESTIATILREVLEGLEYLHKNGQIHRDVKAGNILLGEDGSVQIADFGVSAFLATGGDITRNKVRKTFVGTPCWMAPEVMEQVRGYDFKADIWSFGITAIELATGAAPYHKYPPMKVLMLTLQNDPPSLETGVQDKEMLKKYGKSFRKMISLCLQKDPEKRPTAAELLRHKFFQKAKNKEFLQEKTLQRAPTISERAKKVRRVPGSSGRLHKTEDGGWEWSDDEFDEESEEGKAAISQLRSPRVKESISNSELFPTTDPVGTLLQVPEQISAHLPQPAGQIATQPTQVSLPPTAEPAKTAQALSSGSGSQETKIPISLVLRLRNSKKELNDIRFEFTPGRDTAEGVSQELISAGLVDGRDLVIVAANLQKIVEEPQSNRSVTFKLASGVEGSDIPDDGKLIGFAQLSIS
Phosphatidylinositol 4,5-bisphosphate 3-kinase catalytic subunit alpha isoform (Homo sapiens), P42336 [C420R], sequence (P42336 whole entry C420R, the tested form may be a part, canonical isoform): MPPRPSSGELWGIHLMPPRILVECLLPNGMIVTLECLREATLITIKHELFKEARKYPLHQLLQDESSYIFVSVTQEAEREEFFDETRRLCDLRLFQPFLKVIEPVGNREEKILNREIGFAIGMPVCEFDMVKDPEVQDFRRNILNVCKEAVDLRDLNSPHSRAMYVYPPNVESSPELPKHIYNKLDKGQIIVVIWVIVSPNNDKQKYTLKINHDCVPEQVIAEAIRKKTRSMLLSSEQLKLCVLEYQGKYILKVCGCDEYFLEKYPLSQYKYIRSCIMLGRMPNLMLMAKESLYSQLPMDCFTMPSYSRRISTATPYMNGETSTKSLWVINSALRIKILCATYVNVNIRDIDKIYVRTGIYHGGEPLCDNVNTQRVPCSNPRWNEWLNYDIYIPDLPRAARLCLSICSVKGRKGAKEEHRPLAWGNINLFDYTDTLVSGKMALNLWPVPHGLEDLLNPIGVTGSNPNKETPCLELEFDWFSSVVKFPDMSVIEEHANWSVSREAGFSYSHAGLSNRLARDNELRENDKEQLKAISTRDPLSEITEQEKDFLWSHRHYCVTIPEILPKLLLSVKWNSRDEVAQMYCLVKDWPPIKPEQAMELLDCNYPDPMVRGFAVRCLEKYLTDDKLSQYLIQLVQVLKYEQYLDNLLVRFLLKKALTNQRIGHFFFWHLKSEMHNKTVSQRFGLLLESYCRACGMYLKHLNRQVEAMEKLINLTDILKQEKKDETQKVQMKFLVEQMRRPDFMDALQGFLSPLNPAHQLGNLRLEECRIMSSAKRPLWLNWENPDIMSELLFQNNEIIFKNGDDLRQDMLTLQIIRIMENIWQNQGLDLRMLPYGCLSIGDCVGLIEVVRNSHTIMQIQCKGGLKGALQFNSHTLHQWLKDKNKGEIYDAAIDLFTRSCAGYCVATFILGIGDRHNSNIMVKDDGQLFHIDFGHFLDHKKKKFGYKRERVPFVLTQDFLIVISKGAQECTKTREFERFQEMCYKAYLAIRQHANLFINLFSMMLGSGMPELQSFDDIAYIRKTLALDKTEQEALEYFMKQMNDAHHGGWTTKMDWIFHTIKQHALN
Dual specificity testis-specific protein kinase 1 (Homo sapiens), sequence (Q15569 whole entry, looked up, the tested form may be a part): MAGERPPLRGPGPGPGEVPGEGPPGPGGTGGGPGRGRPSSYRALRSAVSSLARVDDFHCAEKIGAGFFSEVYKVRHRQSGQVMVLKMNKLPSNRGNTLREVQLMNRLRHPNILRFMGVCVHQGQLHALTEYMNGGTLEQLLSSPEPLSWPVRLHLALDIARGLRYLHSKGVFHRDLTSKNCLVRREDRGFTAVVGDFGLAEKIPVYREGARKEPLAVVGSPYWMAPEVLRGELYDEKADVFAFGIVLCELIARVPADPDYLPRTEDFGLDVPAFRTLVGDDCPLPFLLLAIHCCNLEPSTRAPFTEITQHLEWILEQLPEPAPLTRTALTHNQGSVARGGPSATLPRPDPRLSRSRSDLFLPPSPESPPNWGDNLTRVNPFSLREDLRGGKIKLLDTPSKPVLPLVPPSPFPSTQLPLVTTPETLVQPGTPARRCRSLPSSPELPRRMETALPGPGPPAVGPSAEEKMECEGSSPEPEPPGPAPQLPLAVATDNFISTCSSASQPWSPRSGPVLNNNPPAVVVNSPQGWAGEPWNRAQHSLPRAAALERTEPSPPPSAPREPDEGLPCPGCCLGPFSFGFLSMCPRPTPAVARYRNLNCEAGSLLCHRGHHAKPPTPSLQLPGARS
Casein kinase II subunit alpha (Homo sapiens), sequence (P68400 whole entry, looked up, the tested form may be a part): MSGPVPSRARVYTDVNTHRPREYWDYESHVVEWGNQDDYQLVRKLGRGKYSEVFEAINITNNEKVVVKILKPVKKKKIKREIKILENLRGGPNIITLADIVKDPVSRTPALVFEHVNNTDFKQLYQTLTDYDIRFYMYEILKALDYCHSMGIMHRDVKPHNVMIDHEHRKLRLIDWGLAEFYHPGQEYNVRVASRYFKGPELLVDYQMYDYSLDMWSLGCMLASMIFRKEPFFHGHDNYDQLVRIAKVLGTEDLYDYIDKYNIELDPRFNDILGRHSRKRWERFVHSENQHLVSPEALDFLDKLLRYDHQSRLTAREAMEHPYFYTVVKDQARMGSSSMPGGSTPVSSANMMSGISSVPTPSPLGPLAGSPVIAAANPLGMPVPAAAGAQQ

One may read the Cmax as the maximum level reached in the sampled fluid or tissue. The GI50 is the concentration that inhibits growth by half. Read a low GI50 as greater sensitivity of the cells. As a reminder, the half-life is the time needed for the level to fall by half in the phase considered. A lower half-life goes with rapid decline. For `COCCN[C@H]1CC[C@H](Nc2cc(-c3csc(NCC4(C#N)CCOCC4)n3)c(Cl)cn2)CC1`, the Activity in [1] came out at 93%; in [2], 100%; in series [5] it was 100%; in [7] it was 88%; in series [8], 78%; in series [9], 91%. Besides, the Activity was 100% in [10]; 79% in [11]; 81% in series [12]; 100% in series [13]; 92% in [16]; 100% in [17]. Further, the values for the Activity in [18], in [19] and in series [21] were 100%, 90% and 92%, respectively. Moreover, the values for the Ratio IC50 in the series filed under Homo sapiens [3], in the series filed under Homo sapiens [6] and in the series listed under Homo sapiens [15] were more than 1000, 300 and more than 1000, respectively. Moreover, the figures for the peak concentration (Cmax) in [4] and in [20] were 414 ng/mL and 116 ng/mL, respectively. Further, the GI50 in the series with OCI-AML-3 is 6.6 nM; in the series with MOLM-13, 12 nM. The compound also gave a half-life in series [14] of 93 min.
